Compound activity as filed in PubChem.
An excerpt weighted towards active compounds, which were near 5.1% of everything screened.
E coli WT exp = growth inhibitors of E. coli BW25113 wild type; OD600 absorbance; growth inhibition, % at 100 µM; hit rate 0.15% among 98,000;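 active = growth inhibition above about 50% at one test dose, limit read from the data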;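 also: growth measured after 20 h incubation at 37 °C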
M1 ag = M1 muscarinic receptor agonism | B-score at 10 µM | hit rate 3% among 64,000 | CHO-M1 cells, Fluo-4 calcium fluorescence, agonist mode; stronger effect = higher value;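 active = fluorescence rise, raw or as B-score row- and column-corrected plate score, outside the 99.7% band of its plate's samples, either direction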
BAP1 inh = human BAP1 deubiquitinase inhibition; recombinant BAP1, Ub-AMC hydrolysis fluorescence kinetic; stronger effect = lower value; hit rate 0.48% among 72,000; calls only at 20 µM; AID 436;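 active = activity remaining at or below 50% of control, provided the compound also passes the data quality filters; inactive = the rest, including low values that fail the filters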
Hsp90 block = displaces geldanamycin probe from tumor Hsp90; P07900; NCI-N417 lysate Hsp90, Cy3B-geldanamycin FP displacement; inhibition, % at 30 µM; hit rate 0.35% among 64,000;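 active = inhibition above 50%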
tolC growth inh = blocks growth of E. coli BW25113 tolC mutant | OD615 | growth inhibition, % at 10 µM (by protocol) | hit rate 2.2% among 65,000;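 active = growth inhibition at or above a cutoff equal to the mean over every tested compound plus 3 SD, cut at about 60% in these data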;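 also: growth measured after 20 h incubation at 37 °C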
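test system = E. coli BW25113 ΔtolC::kan bacteria | medium = LB with kanamycin 50 µg/mL | signal = OD at 615 nm | schedule = 37 °C, 20 h exposure | evaluation = % inhibition of E. coli growth | compound dosing = one dose of 10 µM final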
M1 antag = M1 muscarinic receptor (rat) antagonism; P08482; CHO-M1 cells, Fluo-4 calcium, ACh EC80 antagonist mode; stronger effect = lower value; B-score at 10 µM; hit rate 3.4% among 64,000;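 active = calcium fluorescence response, raw or row-and-column corrected B-score, differing from the plate sample mean either way at a set confidence level, mostly lower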
Target sequence (P08482 whole entry, looked up): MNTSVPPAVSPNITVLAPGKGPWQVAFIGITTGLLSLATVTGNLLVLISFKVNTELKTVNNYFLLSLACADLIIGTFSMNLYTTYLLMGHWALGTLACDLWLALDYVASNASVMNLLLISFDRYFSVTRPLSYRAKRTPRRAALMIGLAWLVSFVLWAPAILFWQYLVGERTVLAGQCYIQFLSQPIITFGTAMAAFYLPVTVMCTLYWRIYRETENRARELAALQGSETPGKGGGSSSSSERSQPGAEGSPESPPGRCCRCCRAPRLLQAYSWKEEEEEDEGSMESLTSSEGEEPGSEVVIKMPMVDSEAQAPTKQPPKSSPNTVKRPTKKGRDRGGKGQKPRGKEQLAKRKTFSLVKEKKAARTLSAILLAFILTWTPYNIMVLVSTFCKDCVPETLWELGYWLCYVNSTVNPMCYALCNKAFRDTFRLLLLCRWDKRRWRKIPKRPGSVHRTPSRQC
M1 agonist conf = rat M1 muscarinic agonism, confirmation; shares compounds with M1 ag; CHO-M1 cells, Fluo-4 calcium fluorescence, agonist mode; actives lie on both sides; fluorescence change (max-min) at 10 µM; hit rate 19% among 1,700; AID 1488;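 active = fluorescence change differs from the solvent-only DMSO control mean at a set confidence level in both duplicate runs; inconclusive = differs from solvent-only control mean in just one of two runs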;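 also: an EC20 dose of acetylcholine follows compound addition during the same imaging run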
M4 ag counter = activates rat M4 receptor in counter-screen for M1 agonists | shares compounds with M1 ag | CHO M4/Gqi5 cells, Fluo-4 calcium fluorescence, agonist mode; actives lie on both sides | fluorescence change (max-min) at 10 µM | hit rate 9% among 1,700 | AID 1741;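 active = fluorescence change differing from the plate's solvent-only control wells at 99.7% confidence in both duplicates, whether higher or lower; inconclusive = differs from solvent controls in only one of two duplicates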
Large screens that a line does not name were inactive (follow-up assays come after a bar, where shown).

CCOC(=O)C1CCCN(C(=O)c2ccc(CS(=O)(=O)c3ccc(C)cc3)o2)C1 (stereo not given)	M1 ag 34 | M1 agonist conf 261 | M4 ag counter inactive
COc1ccccc1CC(=O)N1CC(C)CC(C)C1 (stereo not given)	none (no result: E coli WT exp, M1 ag, Hsp90 block, tolC growth inh, M1 antag)
Cn1cc(S(=O)(=O)CC(=O)Nc2ccc3c(c2)OCCO3)c2ccccc21	none (no result: E coli WT exp, BAP1 inh, Hsp90 block)
CCOc1ccc(C2C=C(c3ccc(F)cc3)Nc3ncnn32)cc1 (stereo not given)	M1 ag 25 (not shown: BAP1 inh) | M1 agonist conf 146 | M4 ag counter inactive
C=CCn1c(=O)c2ccccc2n2c(SCc3nc(N)nc(Nc4ccccc4C)n3)nnc12	M1 ag 4 | M1 agonist conf inconclusive | M4 ag counter inactive
Cc1ccc(C2C(C#N)=C(N)SC(N)=C2C#N)cc1	none
CCn1c(COc2cccc(OC)c2)nnc1SCC(=O)Nc1cccc(OC)c1	M1 ag 3 | M1 agonist conf inactive | M4 ag counter inactive
CC(O)c1nc2ccc([N+](=O)[O-])cc2[nH]1 (stereo not given)	none (no result: E coli WT exp, M1 ag, Hsp90 block, tolC growth inh, M1 antag)
CCOc1ccc(C2C=C(c3ccccc3)Nc3ncnn32)cc1 (stereo not given)	M1 ag 25 | M1 agonist conf 202 | M4 ag counter inactive
CCCCOc1ccc(C(=O)Nc2ccc(N3CCN(C(C)=O)CC3)cc2)cc1	none
COc1ccc(C(=O)NCc2nnc(SC)n2C2CCCCC2)cc1	none
CCOC(=O)C1CCCN(C(=O)CCCn2nc(C)n3c(cc4sccc43)c2=O)C1 (stereo not given)	M1 ag 42 | M1 agonist conf 335 | M4 ag counter inconclusive
COC(=O)c1c(NC(=O)CN2CCN(c3ccccc3)CC2)c2c(C)cccc2n1C	M1 ag 4.5 | M1 agonist conf -25 | M4 ag counter inconclusive
CCOC(=O)c1ccc(NC(=O)Nc2ccc(OC)c(OC)c2)cc1	M1 ag 7.3 | M1 agonist conf -22 | M4 ag counter inconclusive
CCCCOc1ccc(C(=O)Nc2nc3ccc(Cl)cc3s2)cc1	none (no result: E coli WT exp, M1 ag, Hsp90 block, tolC growth inh, M1 antag)
Cc1nc2ccccc2c(=O)n1/N=C/c1cn(-c2ccccc2)nc1-c1cccs1	M1 ag 3.5 | M1 agonist conf inconclusive | M4 ag counter inactive
O=C(CC(NS(=O)(=O)c1ccc(Cl)cc1)c1ccco1)NCc1ccco1 (stereo not given)	M1 ag -2.9 | M1 agonist conf inconclusive | M4 ag counter inactive
CC1CCN(c2nc(-c3ccco3)c3c(c2C#N)CC(C)(C)OC3)CC1	M1 ag 4.5 | M1 agonist conf inactive | M4 ag counter inactive
CCOC(=O)c1sc(=NC(=O)c2ccc(C(=O)OC)cc2)n(C)c1C	none (no result: E coli WT exp, M1 ag, Hsp90 block, tolC growth inh, M1 antag)
Cc1ccc(C(=O)Nc2ccccc2-c2nc3ccccc3[nH]2)cc1	none (no result: E coli WT exp, M1 ag, Hsp90 block, tolC growth inh, M1 antag)
CCOc1cccc(C2C(C(=O)c3ccc(C)o3)=C(O)C(=O)N2c2nccs2)c1 (stereo not given)	M1 ag 55 | M1 agonist conf 822 | M4 ag counter 125
COc1cc(NS(=O)(=O)c2ccc(NC(=O)c3ccco3)cc2)ncn1	none (no result: E coli WT exp, M1 ag, Hsp90 block, tolC growth inh, M1 antag)
Cc1cn(-c2ccc(Br)cc2)[nH]c1=O	M1 ag 2.1 | M1 agonist conf inactive | M4 ag counter inconclusive
CCC(=O)N(Cc1ccco1)c1nc(-c2ccccc2)cs1	none
COc1cccc2cc(C(=O)NC(C)=O)c(=Nc3cccc(C)c3)oc12	none (no result: E coli WT exp, M1 ag, Hsp90 block, tolC growth inh, M1 antag)
O=C(NCCCN1CCOCC1)c1cc(-c2ccc(Br)cc2)on1	M1 ag 2.2 | M1 agonist conf inconclusive | M4 ag counter inactive
O=C1c2ccccc2C(=O)C1C(c1cccc([N+](=O)[O-])c1)C1C(=O)c2ccccc2C1=O	none (no result: E coli WT exp, M1 ag, Hsp90 block, tolC growth inh, M1 antag)
CC(C)[C@H](NC(=O)[C@@H]1CSCN1C(=O)OC(C)(C)C)C(=O)NCC1CCC(C(=O)O)CC1 (stereo not given in full)	M1 ag 1.8 | M1 agonist conf inactive | M4 ag counter inconclusive
O=C1c2ccccc2-c2onc3ccc(NCc4ccco4)c1c23	M1 ag 183, Hsp90 block 50 | M1 agonist conf 624 | M4 ag counter 1149
C=CCOc1ccc2ccccc2c1/C=N/O	none (no result: M1 ag, BAP1 inh, Hsp90 block, tolC growth inh, M1 antag)
CCCN(CCC)CCNS(=O)(=O)c1ccc2c(c1)CCN2C(=O)C1CCC1	none (no result: M1 ag, BAP1 inh, Hsp90 block, tolC growth inh, M1 antag)
Cc1cc2c(N3CCCCC3C)ncnc2s1 (stereo not given)	M1 ag 3.5 | M1 agonist conf inactive | M4 ag counter inactive
